Screens as filed in PubChem BioAssay.
TAAR1 agonist = agonists of human TAAR1; Q96RJ0; CHO RD-HGA16 TAAR1, Fluo-8 calcium fluorescence; vehicle wells 0%, saturating PEA agonist 100%; activation, % at 3 µM; 360,000 tested, 0.99% active; AID 624467;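 active = activation above the mean activation of all test compounds in the run plus 3 SD, cut at about 38% in these data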
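Repeats: no replicates (n 1) | Material: CHO-derived RD-HGA16 cells with stable Gα16 and human TAAR1 | Technique: Kinetic Fluo-8 calcium fluorescence | Schedule: 17-24 h seeding, 75 min 37 °C dye, 30 min RT | Evaluation: % activation from peak over basal fluorescence ratio, DMSO-to-PEA scaled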
CHO parental Ca = signal in parental CHO cells, OX1R antagonist counter-screen; parental CHO-K1, ATP-induced calcium, Fluo-8 fluorescence; inhibition, % at 5.6 µM; 330,000 tested, 0.63% active; AID 463079;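 active = inhibition above that plate's mean sample inhibition plus 3 SD, cut at about 26% in these data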;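 also: 0% = ATP-challenged DMSO wells and 100% = DMSO wells without ATP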
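Test system: untransfected parental CHO cell line; also added: ATP stimulus; dosing: 5.6 µM, single dose; signal: calcium-sensitive Fluo-8 fluorescence; measure: percent inhibition of ATP-evoked calcium rise, normalized to controls; benchmarks: low control ATP plus DMSO, high control DMSO only; replication: one well per compound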
GPR7 antagonist = human neuropeptides B/W receptor 1 antagonism. P48145. GPR7-expressing cells, fluorescence antagonist assay. inhibition, % at 4.4 µM. 290,000 tested, 1.1% active; in the data active = inhibition above about 16%, passing the limit was not always enough;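 also: cells stimulated with the agonist NPW; 0% = agonist with vehicle and 100% = vehicle without agonist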
TAAR1 antag = human TAAR1 antagonism | AID 624466 | CHO RD-HGA16 TAAR1, Fluo-8 calcium fluorescence, antagonist | Q96RJ0 | 360,000 tested, 1.5% active | inhibition, % at 3 µM;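 active = inhibition above a per-plate cutoff, the mean inhibition of test compounds on that plate plus 3 SD, cut at about 49% in these data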;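 also: 0% = DMSO plus EC80 beta-PEA response and 100% = DMSO alone without agonist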
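Test system – hTAAR1-expressing CHO RD-HGA16 cells, Gα16-coupled · Reagent – β-PEA at EC80 concentration, post-compound challenge · Compound dosing – 3 µM, single point · Timing – 140 s kinetic read after compound, 140 s after agonist · Detection – Fluo-8 intracellular calcium dye fluorescence, real-time kinetic reads · Control set – DMSO and EC80 PEA controls · Repeats – n of 1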
OX1R antag-1 = OX1R (human) antagonism; AID 485270; OX1R-expressing cells, FRET antagonist read-out; 330,000 tested, 1.8% active; O43613; inhibition, % at 6.6 µM; in the data active = inhibition mostly above about 38%, no sharp cut-off; inactive = mostly below about 40%;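 also: 0% = agonist challenge alone and 100% = reference antagonist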
Target sequence (O43613 whole entry, looked up): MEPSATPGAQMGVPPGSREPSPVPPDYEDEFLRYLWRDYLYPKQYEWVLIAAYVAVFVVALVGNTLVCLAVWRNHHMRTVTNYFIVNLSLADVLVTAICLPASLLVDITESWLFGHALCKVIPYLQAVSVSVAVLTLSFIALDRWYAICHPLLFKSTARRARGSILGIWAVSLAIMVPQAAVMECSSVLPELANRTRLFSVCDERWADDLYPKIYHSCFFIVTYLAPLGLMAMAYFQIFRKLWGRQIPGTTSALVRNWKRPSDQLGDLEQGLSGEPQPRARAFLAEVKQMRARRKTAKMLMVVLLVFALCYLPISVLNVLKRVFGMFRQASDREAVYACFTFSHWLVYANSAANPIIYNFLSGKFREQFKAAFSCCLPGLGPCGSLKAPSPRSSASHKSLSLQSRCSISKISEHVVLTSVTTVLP
OX1R antag-2 = antagonists of human orexin 1 receptor; O43613; CHO/OX1R cells, Fluo-8 calcium fluorescence, orexin A; inhibition, % at 5 µM; 330,000 tested, 0.43% active; AID 434989;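 active = inhibition above its plate's threshold, mean inhibition of all tested compounds on the plate plus 3 SD, cut at about 37% in these data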;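 also: 0% = orexin A challenge wells and 100% = SB-334867-A antagonist wells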
GPR7 antag cf = human GPR7 antagonism, confirmation assay. shares compounds with GPR7 antagonist. GPR7-expressing cells, calcium fluorescence antagonist mode. inhibition, % at 4.4 µM. 2,400 tested, 52% active; in the data active = inhibition above about 24%;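 also: stimulated with the GPR7 agonist NPW; 0% = agonist plus vehicle and 100% = vehicle alone without agonist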
MCHR1 antag = counter-screen for GPR7 antagonists: antagonists of human MCHR1 | MCHR1-expressing cells, fluorescence antagonist assay | shares compounds with GPR7 antagonist | AID 2148 | 2,400 tested, 62% active | inhibition, % at 4.4 µM; in the data active = inhibition above about 22%;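 also: 0% = vehicle with agonist and 100% = vehicle without agonist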
The depositor's hits bear a star; . = no result shown. Rows were chosen to be rich in hits. Some 4.6% of all compounds tested hit in one or more screens of this group.

SMILES	TAAR1 agonist	CHO parental Ca	GPR7 antagonist	TAAR1 antag	OX1R antag-1	OX1R antag-2	GPR7 antag cf	MCHR1 antag
CC1(Cc2ccccc2C#N)C(=O)Nc2ccc(-c3ccccc3)cc21 (centres undefined)	1	.	.	-20	.	.	.	.
COc1cccc(NC(=O)CN2C(=O)COc3ccc(S(=O)(=O)N4CCC(C)CC4)cc32)c1	2	-4	23*	-12	4	-3	-15	0
C=CCn1c(-c2cccs2)nc2ccccc21	3	-7	-10	-7	52	-14	.	.
CC(=O)Oc1c(I)cc(I)cc1C(=O)Nc1ccc(Cl)cc1	3	58*	27*	7	80*	9	6	61*
CCOC(=O)c1sc(NC(=O)Nc2ccc(Cl)cc2)cc1C	13	79*	35*	82*	86*	67*	63*	72*
CC(=O)NCCn1c(SCc2cc(F)ccc2F)nc2ccccc2c1=O	8	-9	33*	14	19	-12	-5	-3
CN1/C(=C\C(=O)COc2ccc3c(c2)OCO3)C(C)(C)c2ccccc21	6	7	28*	35	63	21	12	44*
Cc1ccc(S(=O)(=O)N[C@H](C(=O)OCC(=O)NC(=O)c2cccn2C)C(C)C)cc1	9	.	.	-2	.	.	.	.
CCOC(=O)C1(C)CCCCCN1C(=O)c1ccc(C(=O)OC)cc1 (centres undefined)	0	.	.	-17	.	.	.	.
Cc1cc([N+](=O)[O-])nn1CC(=O)Nc1c(C)n(C)n(-c2ccccc2)c1=O	3	-14	31*	-1	29	-19	-2	1
O=[N+]([O-])c1ccc(Oc2ccc(OCc3ccccc3)cc2)nc1	4	27	61*	21	13	1	40*	61*
CC#CCN(CC#CC)S(=O)(=O)c1ccc(-n2cnnn2)c(OC)c1	-2	-7	24*	8	8	-7	11	5
CC(C)(C)OC(=O)N1CCC2CCN(CCc3ccccc3)CC21 (centres undefined)	0	.	.	-11	.	.	.	.
N/C(=N\OC(=O)COc1ccccc1)c1ccc(Cl)cc1	-1	12	24*	2	6	-12	-5	8
NC(=O)CC(NC(=O)Cc1ccc(Cl)cc1)c1ccc(N2CCC(Cc3ccccc3)CC2)c([N+](=O)[O-])c1 (centres undefined)	-1	-12	-6	-9	8	-12	.	.
Cc1ccc(S(=O)(=O)N(C)Cc2ccc(-c3nnco3)cc2)cc1	-1	-13	26*	17	11	-15	47*	42*
CC1CCN(c2ccc3nnc(CCC(=O)Nc4ccc(F)c(F)c4)n3n2)CC1	-2	-19	28*	-26	15	-28	37*	40*
COC(=O)C1=C(C)N(Cc2ccccc2)C(=NCc2ccc(OC)cc2)N[C@H]1c1cccc(F)c1	31	24	44*	25	6	28	51*	41*
CCC(C)(C(=O)NC1CCCC1)N(Cc1ccco1)C(=O)Cc1cccs1 (centres undefined)	8	-16	38*	6	19	-20	33*	23*
Nc1[nH]c(C(=O)c2ccc(Br)cc2)c(-c2ccc(Cl)cc2)c1C(=O)NCCc1c[nH]c2ccccc12	2	.	.	-16	.	.	.	.
CC(C)[C@H](NC(N)=O)C(=O)Nc1ccc(F)c(Cl)c1	1	-11	22*	-18	12	4	3	14
c1ccc2c(-c3ccncc3)c[nH]c2c1	17	-3	23*	-4	21	12	-18	12
Cc1ccc(N2C(=O)[C@@H]3[C@H](C2=O)[C@H]2C=CC=NN2[C@@H]3C(=O)Nc2ccccc2)cc1	1	-13	-13	-7	4	-11	.	.
COC(=O)C1=C(C)N(Cc2cccc(C(F)(F)F)c2)C(=NCc2cc(OC)c(OC)c(OC)c2)NC1c1ccccc1C(F)(F)F (centres undefined)	3	.	.	6	.	.	.	.
O=C(N/N=C/C=C/c1ccccc1)c1ccncc1	3	-6	-9	-26	33	-7	.	.
SMILES	TAAR1 agonist	CHO parental Ca	GPR7 antagonist	TAAR1 antag	OX1R antag-1	OX1R antag-2	GPR7 antag cf	MCHR1 antag
COc1ccc(CN2C(=O)c3ccccc3C2C(=O)NC2CCCCCC2)c(OC)c1 (centres undefined)	0	.	33*	12	.	.	21	34*
Cc1ccc(S(=O)(=O)N2C[C@H]3C(=O)C[C@@H](c4ccc(Cl)cc4)N(S(=O)(=O)c4ccc(C)cc4)[C@H]3C[C@H]2c2cccc3ccccc23)cc1	1	.	.	-14	.	.	.	.
Cc1cc(C(=O)Cn2cncn2)c(C)n1CCc1ccc(F)cc1	31	-9	-13	3	27	-12	.	.
Cc1ccc(C)c(NS(=O)(=O)c2ccc(NC(=O)CSc3ccc(Cl)cc3)cc2)c1	17	-6	2	-9	-2	-13	.	.
COc1ccc([N+](=O)[O-])c2c(=O)ccoc12	0	-8	-2	1	30	-11	.	.
CN(C(=O)C1CCCCC1)C1(C)CCS(=O)(=O)C1 (centres undefined)	0	-10	.	0	24	2	.	.
Cc1occc1C(=O)Nc1cccc(C(=O)O)c1	17	-3	26*	16	16	-10	-17	20
COc1ccc(CSc2ccc(S(=O)(=O)N3CCCC3)cn2)cc1F	3	.	.	29	.	.	.	.
CCOc1ccc(CN(C)CC(O)COC(c2ccc(OC)cc2)c2ccc(OC)cc2)cc1 (centres undefined)	29	7	31*	-7	0	-2	33*	45*
Cn1c(=O)c(=O)n(C)c2cc(S(=O)(=O)N3CC(=O)N(CCc4ccccc4)C(=O)C3)ccc21	1	8	23*	-20	10	-7	-1	1
N#CCCN(C(=O)CSc1ncccn1)c1ccc2c(c1)OCCO2	-1	-13	.	10	1	-4	.	.
Cc1ccc(/C=C2/SC(=S)N(CCC(=O)N3CCOCC3)C2=O)cc1	9	-26	-10	-15	7	-27	.	.
CCCCCC1CC(CC(=O)Nc2ccc([N+](=O)[O-])cc2)OC1=O (centres undefined)	3	-9	25*	-26	8	-23	9	42*
CCCC(C(=O)Nc1ccc(C)c(S(=O)(=O)N2CCOCC2)c1)c1ccccc1 (centres undefined)	0	-39	.	-56	14	-23	.	.
O=c1ccc2ccc(OCc3nnc(-c4ccccc4Br)o3)cc2o1	23	-24	18	12	7	-20	.	.
